In ChEMBL document CHEMBL4251655 (Eur J Med Chem, 2018):
In brackets after ≈: the same amount, converted by molar mass.

Key:
[1] = biological target: T1, Tyrosine-protein kinase JAK3 (Homo sapiens) (UniProt P52333); test: Inhibition of recombinant human GST-tagged JAK3 expressed in baculovirus expression system at 1 uM relative to control
T1 sequence (whole entry): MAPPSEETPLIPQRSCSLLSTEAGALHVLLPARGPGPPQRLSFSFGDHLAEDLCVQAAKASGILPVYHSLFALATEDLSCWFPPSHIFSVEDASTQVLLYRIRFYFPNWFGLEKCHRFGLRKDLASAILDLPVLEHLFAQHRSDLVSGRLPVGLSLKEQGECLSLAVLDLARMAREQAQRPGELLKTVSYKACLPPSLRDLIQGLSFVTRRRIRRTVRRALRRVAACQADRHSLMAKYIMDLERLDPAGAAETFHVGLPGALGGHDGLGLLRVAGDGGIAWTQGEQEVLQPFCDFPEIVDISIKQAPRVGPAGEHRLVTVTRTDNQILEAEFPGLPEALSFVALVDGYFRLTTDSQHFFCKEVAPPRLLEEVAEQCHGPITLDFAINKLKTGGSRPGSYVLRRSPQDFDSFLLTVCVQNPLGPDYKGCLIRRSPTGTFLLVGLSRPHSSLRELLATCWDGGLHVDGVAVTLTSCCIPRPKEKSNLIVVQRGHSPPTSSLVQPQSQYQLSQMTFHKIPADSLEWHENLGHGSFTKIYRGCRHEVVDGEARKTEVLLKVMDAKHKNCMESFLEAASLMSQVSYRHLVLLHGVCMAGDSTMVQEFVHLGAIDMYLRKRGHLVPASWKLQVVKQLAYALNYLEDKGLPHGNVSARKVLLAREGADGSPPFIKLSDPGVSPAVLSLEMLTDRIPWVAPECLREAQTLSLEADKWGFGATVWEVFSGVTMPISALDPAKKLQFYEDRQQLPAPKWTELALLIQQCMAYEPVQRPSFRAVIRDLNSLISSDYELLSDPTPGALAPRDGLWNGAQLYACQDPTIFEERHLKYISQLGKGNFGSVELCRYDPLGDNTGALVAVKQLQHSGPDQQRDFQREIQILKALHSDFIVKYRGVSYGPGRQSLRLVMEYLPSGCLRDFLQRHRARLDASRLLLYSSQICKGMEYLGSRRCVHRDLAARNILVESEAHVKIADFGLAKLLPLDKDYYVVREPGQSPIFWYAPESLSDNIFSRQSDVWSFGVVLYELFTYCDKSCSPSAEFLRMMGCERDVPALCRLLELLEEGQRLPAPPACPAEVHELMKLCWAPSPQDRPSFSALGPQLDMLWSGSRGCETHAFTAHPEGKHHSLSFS
Outline: (§1)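 Forty-kinase selectivity panel; each compound tested at a single 1 µM concentration in the presence of 1 mM ATP; result given as percent inhibition.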

[2] = biological target: T2, Serine/threonine-protein kinase Sgk1 (Homo sapiens) (UniProt O00141); test: Inhibition of recombinant human GST-tagged SGK1 expressed in baculovirus expression system at 1 uM relative to control; outline: as §1
T2 sequence (whole entry): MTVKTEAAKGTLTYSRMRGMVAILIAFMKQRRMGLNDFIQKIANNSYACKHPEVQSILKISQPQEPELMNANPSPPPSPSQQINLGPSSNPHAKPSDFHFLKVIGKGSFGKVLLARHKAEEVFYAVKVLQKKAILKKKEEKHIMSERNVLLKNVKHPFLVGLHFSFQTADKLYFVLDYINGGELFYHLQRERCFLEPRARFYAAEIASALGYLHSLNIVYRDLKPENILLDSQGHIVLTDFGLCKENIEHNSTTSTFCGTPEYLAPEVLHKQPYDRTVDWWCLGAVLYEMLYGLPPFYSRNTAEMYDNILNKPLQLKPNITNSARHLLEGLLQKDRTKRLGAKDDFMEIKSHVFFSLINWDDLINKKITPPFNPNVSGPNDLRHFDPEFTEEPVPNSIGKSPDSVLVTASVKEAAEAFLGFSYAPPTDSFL

[3] = biological target: Fibroblast growth factor receptor 1 (Homo sapiens) (UniProt P11362); test: Inhibition of recombinant human His-tagged FGFR1 cytoplasmic domain expressed in baculovirus expression system at 1 uM relative to control; outline: as §1
[4] = biological target: T3, Serine/threonine-protein kinase Nek2 (Homo sapiens) (UniProt P51955); test: Inhibition of recombinant human full length His-tagged NEK2 expressed in baculovirus expression system at 1 uM relative to control; outline: as §1
T3 sequence (whole entry): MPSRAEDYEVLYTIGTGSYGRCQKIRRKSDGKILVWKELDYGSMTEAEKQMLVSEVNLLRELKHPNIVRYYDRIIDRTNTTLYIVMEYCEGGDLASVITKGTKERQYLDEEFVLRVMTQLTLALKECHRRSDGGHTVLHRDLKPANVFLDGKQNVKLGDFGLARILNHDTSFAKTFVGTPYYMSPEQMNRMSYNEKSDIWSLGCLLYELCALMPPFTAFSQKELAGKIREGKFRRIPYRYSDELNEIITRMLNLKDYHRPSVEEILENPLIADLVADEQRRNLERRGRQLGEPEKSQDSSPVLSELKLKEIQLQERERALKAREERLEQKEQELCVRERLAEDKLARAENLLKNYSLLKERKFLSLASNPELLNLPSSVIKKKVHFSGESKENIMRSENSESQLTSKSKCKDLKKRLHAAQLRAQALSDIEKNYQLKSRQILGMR

[5] = Thermodynamic solubility of the compound at pH 7.4; assay type: physicochemical; conditions: buffer, read-out: Therm_solubility
[6] = Oral bioavailability in rat at 5 mg/kg administered via gavage; assay type: ADME, organism-based; conditions: in vivo
Outline: (§2)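 Rat, oral dosing as a solution.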

[7] = Clearance in rat hepatocytes assessed per million cells; assay type: ADME, cell-based, Hepatocyte
[8] = Clearance in rat at 1 mg/kg, iv by LC-MS/MS analysis; assay type: ADME, organism-based; conditions: in vivo
Outline: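 Rat, single 1 mg/kg intravenous dose.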

[9] = Oral bioavailability in rat at 1 mg/kg administered via gavage; assay type: ADME, organism-based; conditions: in vivo; outline: as §2

Sequence of Fibroblast growth factor receptor 1 (Homo sapiens) (P11362 22-822 limits assumed): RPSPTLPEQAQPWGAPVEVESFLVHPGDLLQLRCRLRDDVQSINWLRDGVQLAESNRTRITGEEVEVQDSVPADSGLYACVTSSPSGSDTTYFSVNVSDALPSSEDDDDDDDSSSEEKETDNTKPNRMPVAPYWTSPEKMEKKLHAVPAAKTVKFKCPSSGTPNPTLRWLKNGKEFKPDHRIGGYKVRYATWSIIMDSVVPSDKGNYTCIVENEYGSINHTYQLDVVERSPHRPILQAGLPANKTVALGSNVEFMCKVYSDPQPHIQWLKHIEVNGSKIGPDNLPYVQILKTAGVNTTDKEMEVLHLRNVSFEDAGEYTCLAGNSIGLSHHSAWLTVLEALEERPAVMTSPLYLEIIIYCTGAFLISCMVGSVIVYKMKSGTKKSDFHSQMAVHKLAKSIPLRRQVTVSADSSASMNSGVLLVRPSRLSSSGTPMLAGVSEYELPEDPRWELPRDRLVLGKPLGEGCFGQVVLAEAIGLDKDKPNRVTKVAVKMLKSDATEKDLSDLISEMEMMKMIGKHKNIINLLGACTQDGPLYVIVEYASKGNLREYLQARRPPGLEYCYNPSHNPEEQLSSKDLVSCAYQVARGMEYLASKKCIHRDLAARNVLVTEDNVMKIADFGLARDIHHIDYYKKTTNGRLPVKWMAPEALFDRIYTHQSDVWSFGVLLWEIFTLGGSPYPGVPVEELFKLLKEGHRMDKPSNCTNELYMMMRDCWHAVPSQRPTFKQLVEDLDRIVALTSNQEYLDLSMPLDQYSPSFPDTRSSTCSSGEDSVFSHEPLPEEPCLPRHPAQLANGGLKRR

| inhibition [1] [%] | inhibition [2] [%] | inhibition [3] [%] | inhibition [4] [%] | solubility thermodynamic [5] [µM] | bioavailability [6] [%] | CLH [7] [µL/min/1e6 cells] | clearance [8] [mL/min/kg] | bioavailability [9] [%] | Structure (SMILES) |
| --- | --- | --- | --- | --- | --- | --- | --- | --- | --- |
| -8 | – | -6 | -3 | 1.2 (≈ 0.5 µg/mL) | < 1 | < 6 | 35 | – | COc1ccc(S(N)(=O)=O)cc1C(=O)Nc1cccc(-c2nncn2C(C)C)n1 |
| 12 | 2 | – | 1 | 5 (≈ 2.08 µg/mL) | – | < 6 | 41 | 8 | COc1ccc(S(C)(=O)=O)cc1C(=O)Nc1cccc(-c2nncn2C(C)C)n1 |
| – | -9 | -2 | – | – | – | – | – | – | COc1ccc(C(N)=O)cc1C(=O)Nc1cccc(-c2nncn2C(C)C)n1 |

The remaining lines, values behind:

| Structure (SMILES) | inhibition [1] [%] | inhibition [2] [%] | inhibition [3] [%] | inhibition [4] [%] | solubility thermodynamic [5] [µM] | bioavailability [6] [%] | CLH [7] [µL/min/1e6 cells] | clearance [8] [mL/min/kg] | bioavailability [9] [%] |
| --- | --- | --- | --- | --- | --- | --- | --- | --- | --- |
| COc1cc(C)c(S(N)(=O)=O)cc1C(=O)Nc1cccc(-c2nncn2C(C)C)n1 | 16 | 1 | 2 | 0 | – | – | – | – | – |
| COc1cc(C)c(S(C)(=O)=O)cc1C(=O)Nc1cccc(-c2nncn2C(C)C)n1 | 0 | 1 | 2 | – | – | – | – | – | – |
| COc1cc(C)c(C(N)=O)cc1C(=O)Nc1cccc(-c2nncn2C(C)C)n1 | 3 | -2 | 2 | – | – | – | – | – | – |
